mABHD4 FP – ABHD4 (mouse) inhibition, primary FP screen; AID 720543; Q8VD66; inhibition, % at 8.92 µM; 370,000 tested, 0.54% active; purified mABHD4, FP-Rh probe fluorescence polarization;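 active = inhibition exceeding the mean over every tested compound plus 3 SD, cut at about 30% in these data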
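assay system = mABHD4 protein | compound dosing = single nominal dose of 8.92 µM, 0.89% DMSO final | read-out basis = percent inhibition of probe binding, normalized to plate controls | schedule = Enzyme–compound pre-incubation 45 min, then probe 60 min, both 25 °C | detection = fluorescence polarization, excitation 525 nm, emission 598 nm, BODIPY TMR filters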
HTRA1 inhibitor – HTRA1 (human) protease inhibition. recombinant HTRA1, FP-rhodamine activity-based probe, fluorescence polarization. inhibition, % at 5.96 µM. 340,000 tested, 0.5% active. AID 504803; in the data active = inhibition above about 36%
Target sequence (Q92743 whole entry, looked up): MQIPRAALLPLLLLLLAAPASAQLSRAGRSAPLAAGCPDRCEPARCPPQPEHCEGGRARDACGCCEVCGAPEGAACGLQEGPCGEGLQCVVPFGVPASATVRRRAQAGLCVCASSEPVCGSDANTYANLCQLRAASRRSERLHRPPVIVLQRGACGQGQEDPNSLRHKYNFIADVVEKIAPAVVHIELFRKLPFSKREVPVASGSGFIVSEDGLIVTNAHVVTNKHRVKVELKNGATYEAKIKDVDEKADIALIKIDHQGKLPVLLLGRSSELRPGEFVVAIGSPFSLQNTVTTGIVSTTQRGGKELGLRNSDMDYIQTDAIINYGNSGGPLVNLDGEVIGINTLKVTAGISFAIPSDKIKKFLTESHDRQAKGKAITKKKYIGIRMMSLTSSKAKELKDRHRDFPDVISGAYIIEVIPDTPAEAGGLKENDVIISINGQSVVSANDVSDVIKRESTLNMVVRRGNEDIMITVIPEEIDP
SIAE inh – human SIAE inhibition, primary screen. Q9HAT2. SIAE FP-Rh probe binding, fluorescence polarization. inhibition, % at 9.66 µM. 370,000 tested, 0.69% active;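 active = inhibition above a cutoff: mean of compounds within the control limits plus 3 SD of those, cut at about 17% in these data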
LEDGF integ inh – blocks HIV-1 LEDGF/p75-dependent DNA integration; TR-FRET IN-LEDGF/p75 DNA integration, Eu/Cy5; inhibition, % at 3.7 µM; 370,000 tested, 0.64% active; AID 743269;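 active = inhibition above the screen-wide mean plus 3 SD, cut at about 13% in these data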;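 also: signal is the Cy5 over europium emission ratio at 671 and 618 nm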
TCR-CD3 inh – blocks the human TCR-CD3 interaction | TAMRA-labeled TCR probe fluorescence, biochemical | inhibition, % at 9.4 µM | 360,000 tested, 0.37% active | AID 651800; in the data active = inhibition above about 19%;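 also: recombinant mutant TCR 2C K166C tagged with TAMRA read by polarization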
TDP2 absorb – TDP2 (human) inhibition, absorbance primary screen; O95551; recombinant TDP2, T5PNP hydrolysis, p-nitrophenol absorbance 415 nm; inhibition, % at 12.8 µM; 370,000 tested, 0.34% active; AID 720702;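 active = inhibition above the mean of all tested compounds plus 3 SD, set per campaign, cut at about 25% in these data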
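System – recombinant human TDP2 · Amount – 120 nM TDP2 per well · Buffer or medium – Mg2+-containing Tris-HCl buffer, pH 7.5 · Reagent – T5PNP substrate, 5 mM · Dosing – 12.8 µM single point, 1% DMSO · Incubation – 2 h at 37 °C · Measured by – epi absorbance · Read-out basis – percent inhibition · Benchmarks – high control without enzyme, low control DMSO plus TDP2 · Repeats – singlicate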
SIAE confirm – confirmation of human SIAE inhibitors; shares compounds with SIAE inh; SIAE FP-Rh activity-based probe, fluorescence polarization; inhibition, % at 9.66 µM; 2,300 tested, 13% active; AID 1117263;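 active = mean inhibition of the replicates above the hit cutoff set in the primary screen, cut at about 17% in these data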;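 also: inhibitors lower polarization as more probe stays unbound to SIAE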
Numbers stand for hits; . = inactive; / = not tested or not shown. In the library only some 2.2% were active in any assay of this set; here they are far more common.

SMILES	mABHD4 FP	HTRA1 inhibitor	SIAE inh	LEDGF integ inh	TCR-CD3 inh	TDP2 absorb	SIAE confirm
Cc1ccc(/C=C/c2nc3ccccc3[nH]2)o1	.	.	24.4	.	.	.	.
COc1ccc(S[C@]2(C(=O)N3CCN(c4ncccn4)CC3)CC(=O)N(c3ccc(OC)cc3)[C@@H]2c2ccc(OC)cc2)cc1	.	/	.	.	/	.	/
Cc1ccc(/C=N/Nc2ccnc3cc(Cl)ccc23)c(C)c1	.	.	44	.	.	.	59
CSc1cc(-c2ccncc2)nc(-c2ccc(Cl)cc2)c1	.	.	.	.	.	.	/
Cc1cc(Br)ccc1NC(=O)CN(C)C(=O)c1ccccc1OCc1c(C)noc1C	.	.	.	.	.	.	/
CCC[C@H]1[C@@H](NC(=O)C(c2ccccc2)c2ccccc2)CC[C@@]23CCCN2C(=O)CCC[C@@H]13	.	/	.	.	/	.	/
CC(C)C[C@H](NC1(C(=O)NCCc2c[nH]c3ccccc23)CCN(C)CC1)C(=O)NCCCc1ccccc1	.	/	.	.	/	.	/
Cc1ccccc1N1CCN(C2=NC(=O)/C(=C/c3cn[nH]c3-c3ccccc3)S2)CC1	.	.	24	.	.	.	.
C[C@@H]1O[C@@H](O[C@H]2[C@H](O)[C@@H](O)[C@H](Oc3c(-c4ccc(O)c(O)c4)oc4cc(O)cc(O)c4c3=O)O[C@@H]2CO)[C@H](O)[C@H](O)[C@H]1O	.	.	.	.	.	.	/
O=C(NS(=O)(=O)c1ccccc1[N+](=O)[O-])[C@H]1O[C@@H](n2ccc(=O)[nH]c2=O)[C@H](O)[C@@H]1O	.	/	30	.	.	.	30
Cc1ccc(-c2cnc(SCCNC(=O)c3ccco3)[nH]2)cc1	.	.	17	.	.	.	.
Clc1ccc2c(N/N=C/c3ccc(Br)cc3)ccnc2c1	.	.	19	.	.	.	.
COc1cc(CCC(C)=O)ccc1OC(=O)c1c(-c2c(F)cccc2Cl)noc1C	.	/	.	.	.	.	/
Cc1nc2c(C)cccc2cc1C(=O)N/N=C/c1cccnc1	.	.	18	.	.	.	.
CCOc1ccc(CCNC(=O)Cc2ccc(NC(=O)C3=C(C)OCCS3)cc2)cc1	.	.	19	.	.	.	.
NC(=O)c1ncn([C@@H]2O[C@H](CNCc3cc(Br)ccc3OCc3ccccc3)[C@@H](O)[C@H]2O)n1	.	.	.	.	.	.	/
COc1ccc(-c2nn(-c3ccccc3)cc2/C=N/Nc2ccc3ccccc3n2)cc1OC	.	.	18.6	.	.	.	.
COc1c2ccoc2cc2oc(C)cc(=O)c12	.	.	.	.	.	.	/
CC(=O)N(C)C1=C(N2CCOCC2)C(=O)c2ccccc2C1=O	/	.	/	/	/	/	/
COC(=O)C1=C(C)N(Cc2ccccc2)C(=S)NC1c1ccc(Cl)cc1 (configuration not stated)	.	/	.	.	.	.	/
C[C@@H]1CCCN1c1ccc2c(c1)O[C@@H]1CCN(C1)S2(=O)=O	.	/	.	.	/	.	/
CC(C)c1ccc(N=c2c([N+](=O)[O-])nn(-c3ccc4c(c3)OCCO4)n2O)cc1	.	.	.	.	.	.	/
Nc1[nH]c2cc(Cl)ccc2c1C(=O)NCCc1ccc(Cl)cc1	.	/	18.9	.	/	.	18.7
Cc1ccc(OCCn2cc(/C(N)=N/O)c3ccccc32)cc1C	.	.	19.7	.	.	.	.
O=C(CS(=O)(=O)c1ccccc1)Nc1nnc(Cc2ccccc2)s1	.	.	.	.	.	.	/
SMILES	mABHD4 FP	HTRA1 inhibitor	SIAE inh	LEDGF integ inh	TCR-CD3 inh	TDP2 absorb	SIAE confirm
Cc1ccc(C(=O)NCc2cccnc2)cc1S(=O)(=O)N1CCCCCC1	.	.	.	.	.	.	/
CC(C)CC(=O)NC(=S)NNC(=O)c1ccc([N+](=O)[O-])cc1	.	.	31	.	.	.	.
CCOC(=O)c1c(-c2ccc(OC)cc2)csc1NC(=O)CNCc1ccco1	/	.	/	/	/	/	/
CC1(C(=O)Nc2ccccc2)CCN1C(=O)CCc1ccc(Cl)cc1Cl (configuration not stated)	.	/	19	.	.	.	.
CN1Cc2c(N3CCOCC3)nc3sc(C#N)c(N)c3c2CC1(C)C	.	.	19.9	.	.	.	.
OC(c1ccccc1)(c1ccccc1)C1CCN(CCCOc2ccncc2)CC1	.	/	21.8	.	.	.	.
CC(C)NCC(=O)NC12CC3CC(CC(C3)C1)C2	.	.	21	.	.	.	.
O=C(NCc1ccco1)c1ccc(S(=O)(=O)N2CCCCC2)cc1	.	.	.	.	.	.	/
CC1CCCN(c2nc3c(c(=O)[nH]c(=O)n3C)n2CCCc2ccccc2)C1 (configuration not stated)	.	.	18	.	.	.	.
Nc1cc(N)cc(-c2nc3ccccc3o2)c1	.	.	25	.	.	.	.
Cc1ccc(C)c(NC(=O)C2CCCN2S(=O)(=O)c2cccnc2)c1 (configuration not stated)	.	/	.	.	/	.	/
CC(C)NC(=O)c1ccc(N2CCOCC2)nc1	.	.	19.0	.	.	.	.
O=C(Nc1ccc(N2CCCC2)cc1)c1cccc(F)c1	.	.	17.6	.	.	.	.
CCOc1ccccc1NC(=O)CSc1nnc(SCc2ccccc2)s1	.	/	.	.	/	.	/
CCC(=O)NC(c1ccco1)c1cc(Br)c2cccnc2c1O (configuration not stated)	.	/	19	.	.	.	.
COC(=O)[C@H](C)NC(=O)[C@@H]1CCCN1C(=O)CNP(=O)(OCc1ccccc1)OCc1ccccc1	.	/	.	.	/	.	/
CN1CCC(=NNC(=O)CN(c2cccc([N+](=O)[O-])c2)S(=O)(=O)c2ccccc2)CC1	.	.	22.6	.	.	.	.
Oc1ccc(/C=N/Nc2ccnc3cc(Cl)ccc23)c(O)c1	.	.	27	.	.	.	36
COc1ccc(CC(=O)c2ccc(OC)c(OC)c2)cc1	.	.	17	.	.	.	.
COc1ccc(NC(=O)Nc2cccs2)cc1OC	.	.	18.3	.	.	.	.
COc1ccccc1C(=O)N1CCN(C(=O)[C@H]2O[C@@H](n3cnc4c(N)ncnc43)[C@H](O)[C@@H]2O)CC1	.	/	23	.	.	.	21
CCOC(=O)CNC(=O)c1ccc(C)cc1	.	.	.	.	.	.	/
O=C1C(Cl)=C(N2CCCCCC2)C(=O)N1c1ccc(Cl)cc1	.	.	.	.	.	.	/
CCC(=O)N(C)C[C@@H]1[C@H](c2ccc(C3=CCCCC3)cc2)[C@H](CO)N1C(=O)CC	.	/	.	.	/	.	/
CC(C(=O)NC1C=CS(=O)(=O)C1)N1C(=O)/C(=C\c2ccccc2)SC1=S (configuration not stated)	.	.	.	.	.	.	/

Screening data (PubChem)
